Measurements taken from ChEMBL document CHEMBL1146234, “Synthesis and biological evaluation of N-pyrazolyl-N'-alkyl/benzyl/phenylureas: a new class of potent inhibitors of interleukin 8-induced neutrophil chemotaxis” (J Med Chem, 2007).
The source made the active and inactive calls. The rule behind the calls is not given here.

Key:
Neutrophil [1] = assay: Cytotoxicity against human neutrophils assessed as viable cells after 2 hrs; type: functional; set-up: concentration or dose not given beside the values
Method in brief: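 Human neutrophils (2 × 10⁶/mL) from healthy donors were incubated 2 h at 37 °C under CO₂ in HBSS:PBS (3:1) with 1 mg/mL BSA, with compounds. Membrane integrity was read by fluorescein diacetate/ethidium bromide staining for 10 min at room temperature, under UV dark-field microscopy. Green cells were scored viable; red nuclei were scored necrotic.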

Neutrophil [2] = assay: Inhibition of IL8-induced neutrophil chemotaxis after 45 mins by Boyden chamber assay; type: functional, cell-based; details: Homo sapiens, 0.75 h
Method in brief: (§1)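 Leading-front Boyden assay with donor neutrophils. Cells were preincubated 15 min at room temperature ± compound. Then 4 × 10⁵ cells were placed above a 3 µm cellulose ester filter, with IL8 or fMLP below. After 45 min at 37 °C, filters were hematoxylin-stained and the leading-front distance was read at ×400, 5 fields per filter, in duplicate. Net migration = stimulated minus spontaneous. IC₅₀ came from nonlinear regression, ≥3 experiments.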

Neutrophil [3] = assay: Inhibition of fMLP-induced neutrophil chemotaxis after 45 mins by Boyden chamber assay; type: functional, cell-based; details: Homo sapiens; method in brief: as §1
Mus musculus [4] = assay: Inhibition of peritoneal granulocyte count in zymosan-induced Swiss mouse peritoneal fluid at 100 mg/kg, po; type: functional
Method in brief: (§2)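 Male Swiss mice (25-30 g), fasted 16 h, n = 8 per group, were dosed orally 1 h before i.p. zymosan (5 mg/mL, 0.2 mL). Dexamethasone 1 mg/kg os served as reference. At 4 h, peritoneal lavage used 3 mL PBS with 3 mM EDTA. Total leukocytes were counted in a Neubauer chamber (Türk 1:100), with differentials by light microscopy. Counts were compared with vehicle by Student's t-test.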

Mus musculus [5] = assay: Monocyte percentage in zymosan-induced Swiss mouse peritoneal fluid at 100 mg/kg, po
Mus musculus [6] = assay: Lymphocyte percentage in zymosan-induced Swiss mouse peritoneal fluid at 100 mg/kg, po
Mus musculus [7] = assay: Inhibition of peritoneal cell count in zymosan-induced Swiss mouse peritoneal fluid at 100 mg/kg, po; type: functional; method in brief: as §2
Mus musculus [8] = assay: Granulocyte percentage in zymosan-induced Swiss mouse peritoneal fluid at 100 mg/kg, po
Mus musculus [9] = assay: Inhibition of peritoneal cell count in zymosan-induced Swiss mouse peritoneal fluid at 1 mg/kg, po; type: functional; details: read-out: Inhibition; method in brief: as §2
Mus musculus [10] = assay: Inhibition of peritoneal granulocyte count in zymosan-induced Swiss mouse peritoneal fluid at 1 mg/kg, po; type: functional; method in brief: as §2
Mus musculus [11] = assay: Percentage of monocytes in zymosan-induced Swiss mouse peritoneal fluid at 1 mg/kg, po
Mus musculus [12] = assay: Percentage of granulocytes in zymosan-induced Swiss mouse peritoneal fluid at 1 mg/kg, po
Mus musculus [13] = assay: Percentage of lymphocytes in zymosan-induced Swiss mouse peritoneal fluid at 1 mg/kg, po

IC50 (Neutrophil [2]) [nM] | SMILES | Activity (Neutrophil [1]) [%] | Activity (Neutrophil [3]) | further results
33 | CCOC(=O)c1cnn(CC(O)c2ccccc2)c1NC(=O)Nc1ccccc1F (stereo not given) | 90 | inactive | –
825 | CC(C)NC(=O)Nc1ccnn1CC(O)c1ccccc1 (stereo not given) | 90 | inactive | –
610 | CCOC(=O)c1cnn(CC(O)c2ccccc2)c1NC(=O)NCCc1ccccc1 (stereo not given) | 90 | inactive | –
251 | CC(C)NC(=O)Nc1c(C(=O)O)cnn1CC(O)c1ccccc1 (stereo not given) | 90 | inactive | –
212 | CCOC(=O)c1cnn(CC(O)c2ccccc2)c1NC(=O)NCc1ccc(F)cc1 (stereo not given) | 90 | inactive | –
1200 | CCOC(=O)c1cnn(CC(O)c2ccccc2)c1NC(=O)Nc1ccccc1OC (stereo not given) | 90 | inactive | –
225 | N#Cc1cnn(CC(O)c2ccccc2)c1NC(=O)Nc1ccccc1 (stereo not given) | 90 | inactive | –
36 | CCOC(=O)c1cnn(CC(O)c2ccccc2)c1NC(=O)Nc1cccc(F)c1 (stereo not given) | 90 | inactive | inhibition in vivo at 100 mg/kg (Mus musculus [4]): 33%; % monocytes at 100 mg/kg (Mus musculus [5]): 10%; % lymphocytes at 100 mg/kg (Mus musculus [6]): 28%; inhibition in vivo at 100 mg/kg (Mus musculus [7]): 29%; % granulocytes at 100 mg/kg (Mus musculus [8]): 62%
– | C[C@@H]1C[C@H]2[C@@H]3CCC4=CC(=O)C=C[C@]4(C)[C@@]3(F)[C@@H](O)C[C@]2(C)[C@@]1(O)C(=O)CO [DEXAMETHASONE] | – | – | inhibition in vivo at 1 mg/kg (Mus musculus [9]): 33%; inhibition in vivo at 1 mg/kg (Mus musculus [10]): 62%; % monocytes at 1 mg/kg (Mus musculus [11]): 14%; % granulocytes at 1 mg/kg (Mus musculus [12]): 42%; % lymphocytes at 1 mg/kg (Mus musculus [13]): 44%
570 | CCOC(=O)c1cnn(CC(O)c2ccccc2)c1NC(=O)NCc1cccc(Cl)c1 (stereo not given) | 90 | inactive | –
5520 | CCOC(=O)c1cnn(CC(O)c2ccccc2)c1NC(=O)NC1CC1 (stereo not given) | 90 | inactive | –
1240 | CCOC(=O)c1cnn(CC(O)c2ccccc2)c1NC(=O)NCc1ccccc1Cl (stereo not given) | 90 | inactive | –
865 | CCOC(=O)c1cnn(CC(O)c2ccccc2)c1NC(=O)N1CCN(C)CC1 (stereo not given) | 90 | inactive | –
1780 | CCOC(=O)c1cnn(CC(O)c2ccccc2)c1NC(=O)NCc1ccccc1Br (stereo not given) | 90 | inactive | –
3890 | CCOC(=O)c1cnn(CC(O)c2ccccc2)c1NC(=O)NCc1ccc(Br)cc1 (stereo not given) | 90 | inactive | –
4950 | CCOC(=O)c1cnn(CC(O)c2ccccc2)c1NC(=O)N1CCCC1 (stereo not given) | 90 | inactive | –
398 | CCOC(=O)c1cnn(CC(O)c2ccccc2)c1NC(=O)Nc1cccc(C)c1 (stereo not given) | 90 | inactive | –

IC50 (Neutrophil [2]) [nM] | SMILES | Activity (Neutrophil [1]) [%] | Activity (Neutrophil [3]) | further results
1000 | CCOCCNC(=O)Nc1c(C(=O)OCC)cnn1CC(O)c1ccccc1 (stereo not given) | 90 | inactive | –
445 | CCOC(=O)c1cnn(CC(O)c2ccccc2)c1NC(=O)Nc1ccc(C)cc1 (stereo not given) | 90 | inactive | –
935 | CCOC(=O)c1cnn(CC(O)c2ccccc2)c1NC(=O)NCc1ccc(Cl)cc1 (stereo not given) | 90 | inactive | –
318 | CCOC(=O)c1cnn(CC(O)c2ccccc2)c1NC(=O)NCc1cccc(F)c1 (stereo not given) | 90 | inactive | –
33 | CCOC(=O)c1cnn(CC(O)c2ccccc2)c1NC(=O)Nc1ccc(F)cc1 (stereo not given) | 90 | inactive | –
35 | CC(C)NC(=O)Nc1c(C#N)cnn1CC(O)c1ccccc1 (stereo not given) | 90 | inactive | –
92 | CCOC(=O)c1cnn(CC(O)c2ccccc2)c1NC(=O)Nc1ccc(Br)cc1 (stereo not given) | 90 | inactive | –
198 | CCOC(=O)c1cnn(CC(O)c2ccccc2)c1NC(=O)NCc1cccc(Br)c1 (stereo not given) | 90 | inactive | –
345 | CCOC(=O)c1cnn(CC(O)c2ccccc2)c1NC(=O)Nc1ccc(Cl)cc1 (stereo not given) | 90 | inactive | –
1490 | CCOC(=O)c1cnn(CC(O)c2ccccc2)c1NC(=O)NCc1ccccc1F (stereo not given) | 90 | inactive | –
950 | CCOC(=O)c1cnn(CC(O)c2ccccc2)c1NC(=O)N1CCOCC1 (stereo not given) | 90 | inactive | –
424 | CCOC(=O)c1cnn(CC(O)c2ccccc2)c1NC(=O)Nc1cccc(Br)c1 (stereo not given) | 90 | inactive | –
1560 | CCOC(=O)c1cnn(CC(O)c2ccccc2)c1NC(=O)Nc1cccc(Cl)c1 (stereo not given) | 90 | inactive | –
– | CCOC(=O)c1cnn(CC(O)c2ccccc2)c1NC(=O)N1CCN(Cc2ccccc2)CC1 (stereo not given) | 90 | inactive | –
3090 | CCOC(=O)c1cnn(CC(O)c2ccccc2)c1NC(=O)N1CCCCC1 (stereo not given) | 90 | inactive | –
1400 | CCOC(=O)c1cnn(CC(O)c2ccccc2)c1NC(=O)Nc1cccc(OC)c1 (stereo not given) | 90 | inactive | –
